Consider one compound from ChEMBL document CHEMBL1949557, “Discovery of INCB3284, a Potent, Selective, and Orally Bioavailable hCCR2 Antagonist” (ACS Med Chem Lett, 2011).

The source made the active and inactive calls. A value given as a limit tells only on which side of the number the result lay.

The test system of series [1] is Liver. Put plainly: Metabolic stability in human liver S9 fraction assessed as glutathione adduct formation in presence of glutathione. The format is ADME, subcellular.
The target in series [2] is T1, C-C chemokine receptor type 1 (Homo sapiens) (UniProt P32246).
T1 sequence (whole entry): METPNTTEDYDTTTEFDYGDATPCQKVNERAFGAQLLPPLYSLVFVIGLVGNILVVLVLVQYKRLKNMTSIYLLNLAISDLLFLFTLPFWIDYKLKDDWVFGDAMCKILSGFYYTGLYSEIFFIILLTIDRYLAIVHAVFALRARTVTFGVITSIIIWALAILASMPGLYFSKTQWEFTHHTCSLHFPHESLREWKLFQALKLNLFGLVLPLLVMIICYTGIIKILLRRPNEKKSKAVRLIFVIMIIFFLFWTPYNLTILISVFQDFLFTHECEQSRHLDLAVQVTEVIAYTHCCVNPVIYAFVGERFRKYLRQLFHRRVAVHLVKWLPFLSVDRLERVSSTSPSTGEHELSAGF
Put plainly: Inhibition of CCR1 at 1 uM. The gist of the method: (§1)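 Cerep selectivity panel of over 50 ion channels, transporters, chemokine receptors and other GPCRs. Single test concentration of 1 μM, scored for significant inhibition.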

Series [3] can be described thus: Half life in dog at 30 mg/kg, po. Particulars: in vivo. Details: dose 30 mg/kg, route oral. The format is ADME, organism-based, Canis lupus familiaris. The gist of the method:
(§2)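 Pharmacokinetics run in rats, dogs, cynomolgus monkeys and chimpanzees, with two animals per species for the iv arm and two per species for the oral arm. Parameters were derived per species and route: CL, Vss and T1/2 from iv dosing; Cmax, Tmax, AUC, T1/2 and F% from oral dosing. Values are reported as mean ± spread.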

Series [4] can be described thus: Oral bioavailability in cynomolgus monkey at 30 mg/kg. Particulars: in vivo. The format is ADME, organism-based, Macaca fascicularis. An outline of the steps:
as §2

The nature of series [5]: Oral bioavailability in dog at 30 mg/kg. The format is ADME, organism-based, Canis lupus familiaris. Particulars: in vivo. An outline of the steps: as §2
The nature of series [6]: Half life in human administered as qd. Type of series: ADME, organism-based. The note with it: in vivo.
The target of series [7] is C-C chemokine receptor type 2 (Homo sapiens, UniProt P41597). Put plainly: Displacement of [125I]MCP1 from CCR2 in human PBMC after 30 mins by gamma counter. On the technique in general: Displacement assays read how much labelled ligand stays bound in the presence of the test substance.
Series [8] is described as follows: Clearance in cynomolgus monkey at 5 mg/kg, iv. The format is ADME, organism-based, Macaca fascicularis. Set-up: dose 5 mg/kg, route intravenous. Particulars: in vivo. An outline of the steps:
as §2

Series [9] concerns the target Cytochrome P450 2D6 (Homo sapiens, UniProt P10635). Description: Inhibition of CYP2D6. Type of series: ADME.
A short description of series [10]: Fraction unbound in human serum at 1 to 10 uM. The format is ADME, cell-free. An outline of the steps:
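Serum protein binding measured in human serum at 1 and 10 μM test concentrations. Read-out is the free (unbound) fraction.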

Series [11] can be described thus: Half life in rat at 10 mg/kg, po. The format is ADME, organism-based. Details: dose 10 mg/kg, route oral. Particulars: in vivo. An outline of the steps:
as §2

Series [12] concerns Mus musculus. Description: Dose normalized AUC in mouse at 10 mg/kg, po. The format is ADME, organism-based. Set-up: dose 10 mg/kg, route oral. Particulars: in vivo. An outline of the steps:
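Mouse oral PK screen by cassette dosing at 10 mg/kg, three animals per cassette. AUC is dose-normalized.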

The nature of series [13]: AUC in dog at 30 mg/kg, po. The note with it: plasma. Set-up: dose 30 mg/kg, route oral. The format is ADME, organism-based, Canis lupus familiaris. An outline of the steps: as §2
A short description of series [14]: Induction of cytochrome P450 up to 10 uM by luminometric luciferase assay. Type of series: ADME.
Series [15] has as its target C-C chemokine receptor type 5 (Homo sapiens) (UniProt P51681). Put plainly: Inhibition of CCR5 at 1 uM. An outline of the steps: as §1
The nature of series [16]: Half life in chimpanzee at 4 mg/kg, po. Type of series: ADME, organism-based, Pan troglodytes. Set-up: dose 4 mg/kg, route oral. The note with it: in vivo. An outline of the steps: as §2
Series [17] is described as follows: Half life in dog at 5 mg/kg, iv. The format is ADME, organism-based, Canis lupus familiaris. Set-up: dose 5 mg/kg, route intravenous. The note with it: in vivo. The gist of the method:
as §2

Series [18] in a line: Tmax in chimpanzee at 4 mg/kg, po. Type of series: ADME, organism-based, Pan troglodytes. The note with it: in vivo. Set-up: dose 4 mg/kg, route oral. An outline of the steps: as §2
The nature of series [19]: Oral bioavailability in chimpanzee at 4 mg/kg. Type of series: ADME, organism-based, Pan troglodytes. Particulars: in vivo. An outline of the steps:
as §2

For series [20], the system named is Rattus norvegicus. Put plainly: Clearance in rat at 5 mg/kg, iv. The format is ADME, organism-based. Set-up: dose 5 mg/kg, route intravenous. Particulars: in vivo. An outline of the steps:
as §2

Sequence of Cytochrome P450 2D6 (P10635 whole entry): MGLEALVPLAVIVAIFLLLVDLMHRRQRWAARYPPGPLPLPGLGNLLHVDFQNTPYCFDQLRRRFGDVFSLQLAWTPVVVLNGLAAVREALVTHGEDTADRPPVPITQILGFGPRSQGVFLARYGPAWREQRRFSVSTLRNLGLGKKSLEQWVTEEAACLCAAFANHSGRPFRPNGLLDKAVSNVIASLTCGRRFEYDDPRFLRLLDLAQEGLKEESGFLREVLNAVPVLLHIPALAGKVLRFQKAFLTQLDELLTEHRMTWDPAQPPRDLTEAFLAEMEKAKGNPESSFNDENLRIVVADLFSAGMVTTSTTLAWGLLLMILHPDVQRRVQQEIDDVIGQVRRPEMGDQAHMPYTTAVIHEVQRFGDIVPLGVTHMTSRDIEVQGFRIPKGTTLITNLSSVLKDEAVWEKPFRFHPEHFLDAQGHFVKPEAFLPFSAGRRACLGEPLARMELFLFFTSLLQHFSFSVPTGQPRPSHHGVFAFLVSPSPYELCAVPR
Sequence of C-C chemokine receptor type 5 (Homo sapiens) (P51681 whole entry, looked up): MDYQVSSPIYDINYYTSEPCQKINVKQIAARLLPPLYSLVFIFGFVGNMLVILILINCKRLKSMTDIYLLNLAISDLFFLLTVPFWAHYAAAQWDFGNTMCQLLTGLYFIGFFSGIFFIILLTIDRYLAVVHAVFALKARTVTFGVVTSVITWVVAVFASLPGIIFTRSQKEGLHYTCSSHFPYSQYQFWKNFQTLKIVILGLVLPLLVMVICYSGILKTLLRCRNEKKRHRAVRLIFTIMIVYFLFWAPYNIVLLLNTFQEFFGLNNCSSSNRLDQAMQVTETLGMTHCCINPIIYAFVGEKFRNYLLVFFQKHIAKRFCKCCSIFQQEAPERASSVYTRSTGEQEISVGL
Sequence of C-C chemokine receptor type 2 (P41597 whole entry): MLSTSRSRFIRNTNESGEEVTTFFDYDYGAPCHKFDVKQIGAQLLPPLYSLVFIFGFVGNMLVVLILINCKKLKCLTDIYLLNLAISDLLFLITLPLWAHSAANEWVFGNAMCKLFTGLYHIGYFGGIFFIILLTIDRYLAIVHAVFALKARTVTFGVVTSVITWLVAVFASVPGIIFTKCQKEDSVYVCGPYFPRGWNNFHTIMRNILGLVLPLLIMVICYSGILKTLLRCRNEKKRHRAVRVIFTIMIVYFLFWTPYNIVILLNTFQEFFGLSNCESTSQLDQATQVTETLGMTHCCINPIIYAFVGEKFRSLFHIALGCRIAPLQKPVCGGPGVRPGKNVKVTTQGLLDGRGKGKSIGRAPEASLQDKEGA

`COc1ccc([C@]2(O)CC[C@H](N3CC[C@@H](NC(=O)CNC(=O)c4cccc(C(F)(F)F)c4)C3)CC2)cn1.CS(=O)(=O)O`: the Stability entry in [1] is “Stable”. For the same compound, the inhibition entry in series [2] and in series [15] was “inactive” in each case. Moreover, the half-life in series [3] was 3.3 h; in [6], 15 h; in [11], 2.9 h; in series [16], 5.3 h; in series [17] it was 3.5 h. In addition, the bioavailability in [4] is 13%; in [5], 31%; in series [19] it was 23%. In addition, the results for the IC50 in [7] and in series [9] were 3.7 nM and more than 25000 nM, respectively. The same compound gave a clearance in series [8] of 13.7 mL/min/kg. The fraction unbound at up to 10 µM in series [10] amounted to 0.58. In addition, the AUC/dose in series [12] amounted to 617 nM·h. For the same compound, the AUC in series [13] is 33.3 µM·h. Moreover, the Activity entry in series [14] is on record as “Not Active”. For the same compound, the Tmax in [18] is 2 h. This compound also displayed a CL in series [20] of 56.7 mL/min/kg.

In general, half-life refers to the time needed for the level to fall by half in the phase considered. In general, bioavailability refers to the share of a dose that reaches the circulation, judged against a reference dose that is usually intravenous. As a reminder, the IC50 is the concentration needed to halve the response being measured. What is called clearance is the volume of plasma or blood freed of the substance per unit of time. One may read the fraction unbound as the share of the substance not bound to proteins or other matrix. One may read the AUC as concentration integrated over time. As usually defined, the Tmax is the time from dosing to the highest level.
